Experimental data as given in ChEMBL document CHEMBL1125360 (J Med Chem, 1992).
Where a SMILES comes first, the peptide text is derived from it. [ ]: non-standard residue; d: D form. The star is where a group is joined. Tyr(Nα,Nα-allyl2) = C=CCN(CC=C)[C@@H](Cc1ccc(O)cc1)C(=O)*; Aib = CC(C)(N)C(=O)O

Legend:
[1] = test system: Delta-type opioid receptor; test: Selectivity for kappa to delta opioid receptors was determined; settings: Cavia porcellus
[2] = The compound was evaluated for binding affinity against Opioid receptor delta 1 in guinea pig brain membrane using [3H]- DPDPE as ligand
[3] = molecular target: Mu-type opioid receptor (Cavia porcellus) (UniProt P97266); test: Selectivity for mu to delta opioid receptors was determined
Chain of Mu-type opioid receptor (Cavia porcellus) (P97266 whole entry): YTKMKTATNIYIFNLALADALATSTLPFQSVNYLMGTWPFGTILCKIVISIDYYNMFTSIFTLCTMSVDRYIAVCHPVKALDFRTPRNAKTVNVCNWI

Mus musculus [4] = species on record: Mus musculus; test: The compound was evaluated for antinociceptive potency using tail flick assay in mice; type: functional
Outline: (§1)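 Mouse antinociception by abdominal stretch or tail flick assay. Test compound given icv. ED50 in nmol/mouse with 95% confidence limits.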

Mus musculus [5] = species on record: Mus musculus; test: The compound was evaluated for antinociceptive potency using abdominal stretch assay in mice; type: functional, Abdomen; set-up: unit not given here; outline: as §1
Mus musculus [6] = species on record: Mus musculus; test: The compound was evaluated for antagonistic activity by incubating with the smooth muscle preparation (MVD) for 15 min prior to testing with morphine; type: functional, Muscle tissue
Outline: (§2)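 Electrically stimulated guinea pig ileal longitudinal muscle or mouse vas deferens. Test ligand incubated 15 min before standard agonist challenge (morphine, ethylketazocine or DADLE). Ligand at 100 nM, or at 10, 20 or 30 nM when it had agonist activity, kept at or below its ED20.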

Mus musculus [7] = species on record: Mus musculus; test: The compound was tested for opioid agonist activity against mouse vas deferens (MVD); type: functional
Outline: (§3)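 Electrically stimulated guinea pig ileal longitudinal muscle and mouse vas deferens. For full agonists, 4-6 concentrations gave concentration-response curves compared with standard agonists in the same preparation. IC50 is the concentration giving a half-maximal response, with 95% confidence limits.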

Cavia porcellus [8] = species on record: Cavia porcellus; test: The compound was tested for opioid agonist activity against guinea pig ileal longitudinal muscle (GPI); type: functional, Muscle tissue; outline: as §3
Cavia porcellus [9] = species on record: Cavia porcellus; test: The compound was evaluated for antagonistic activity by incubating with the smooth muscle preparation (GPI) for 15 min prior to testing with Ethylketazocine (EK); type: functional, Muscle tissue; outline: as §2
Mu-type opioid receptor [10] = molecular target: T1, Mu-type opioid receptor (Cavia porcellus, UniProt P97266); test: The compound was evaluated for binding affinity against opioid receptor mu in guinea pig brain membranes using [3H]- DAMGO as ligand; type: cell membranes, Membrane
T1 sequence (P97266 whole entry): as above
Outline: (§4)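 Competition binding on guinea pig brain membranes. δ sites labelled with [3H]DPDPE, μ with [3H]DAMGO, κ with [3H]U69593. A footnote also describes κ labelling with [3H]ethylketazocine in the presence of 1 µM DAMGO.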

Mus musculus [11] = species on record: Mus musculus; test: The compound was evaluated for antagonistic activity by incubating with the smooth muscle preparation (MVD) for 15 min prior to testing with DADLE; type: functional, Muscle tissue; outline: as §2
[12] = molecular target: Kappa-type opioid receptor (Cavia porcellus, UniProt P41144); test: The compound was evaluated for binding affinity against the opioid receptor kappa in guinea pig brain membranes using [3H]- U-69,593; type: cell membranes, Membrane; outline: as §4
Chain of Kappa-type opioid receptor (P41144 whole entry): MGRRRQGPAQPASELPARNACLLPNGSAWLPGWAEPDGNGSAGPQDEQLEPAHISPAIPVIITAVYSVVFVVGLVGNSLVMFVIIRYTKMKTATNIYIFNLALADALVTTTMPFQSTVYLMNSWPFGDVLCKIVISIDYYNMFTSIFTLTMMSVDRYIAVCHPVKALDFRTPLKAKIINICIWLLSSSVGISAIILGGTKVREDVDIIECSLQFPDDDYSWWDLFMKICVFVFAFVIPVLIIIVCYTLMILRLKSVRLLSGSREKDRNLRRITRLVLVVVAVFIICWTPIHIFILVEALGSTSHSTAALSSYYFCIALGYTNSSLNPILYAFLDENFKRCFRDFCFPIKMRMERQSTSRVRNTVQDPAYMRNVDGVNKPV

Cavia porcellus [13] = species on record: Cavia porcellus; test: The compound was evaluated for antagonistic activity by incubating with the smooth muscle preparation (GPI) for 15 min prior to testing with morphine; type: functional, Muscle tissue; outline: as §2
Mus musculus [14] = species on record: Mus musculus; test: The compound was tested for antagonizing the antinociceptive potency of morphine using abdominal assay in mice; type: functional, Abdomen
Outline: (§5)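 Mice, abdominal stretch assay. Agonist peak times after icv dosing: DSLET 10 min, DPDPE 20 min, U50488H 15 min, morphine 30 min. Read-out is the agonist ED50 ratio with 95% confidence limits.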

Mus musculus [15] = species on record: Mus musculus; test: The compound was tested for antagonizing the antinociceptive potency of DSLET using abdominal assay in mice.; type: functional, Abdomen; outline: as §5
Mus musculus [16] = species on record: Mus musculus; test: Effect of the opioid antagonist (naltrindole, delta) on the antinociceptive potency using tail flick assay; type: functional
Outline: (§6)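 Mice pretreated sc with β-FNA 20 µmol/kg 24 h before, norBNI 12 µmol/kg 2 h before, or NTI 44 µmol/kg 0.5 h before. Test compound then given icv in the abdominal stretch or tail flick assay. ED50 ratio is pretreated ED50 divided by control ED50, with 95% confidence limits.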

Mus musculus [17] = species on record: Mus musculus; test: Antagonistic activity against morphine in smooth muscle preparation (MVD); type: functional, Muscle tissue; outline: as §2
Opioid receptor = Opioid receptor (Mus musculus, UniProt P42866+P32300+P33534); test: Compound was tested for agonistic activity against the opioid receptor in electrically stimulated mouse vas deference; type: functional; outline: as §3
Mus musculus [18] = species on record: Mus musculus; test: Effect of the opioid antagonist (norbinaltorphimine, kappa) on the antinociceptive potency using abdominal stretch assay in mice.; type: functional, Abdomen; outline: as §6
Mus musculus [19] = species on record: Mus musculus; test: Effect of the opioid antagonist (beta-funaltrexamine, mu) on the antinociceptive potency using tail flick assay in mice.(values in the parenthesis indicate 95% confidence limits); type: functional
Outline: (§7)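 Mice, tail flick assay. Antagonist given sc beforehand: beta-FNA 20 µmol/kg 24 h before, or norBNI 12 µmol/kg 2 h before. Test compound then given icv. ED50 ratio = ED50 of test compound in pretreated mice divided by control ED50, with 95% confidence limits.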

Cavia porcellus [20] = species on record: Cavia porcellus; test: Antagonistic activity against morphine in guinea pig ileal longitudinal muscle (GPI); type: functional, Muscle tissue; outline: as §2
Mus musculus [21] = species on record: Mus musculus; test: Antagonistic activity against DADLE in smooth muscle preparation (MVD); type: functional, Muscle tissue; outline: as §2
Mus musculus [22] = species on record: Mus musculus; test: Effect of the opioid antagonist (naltrindole, delta) on the antinociceptive potency using abdominal stretch assay in mice; type: functional, Abdomen; outline: as §6
Cavia porcellus [23] = species on record: Cavia porcellus; test: Opiod agonistic activity against delta enriched smooth muscle preparation.; type: functional; settings: Muscle tissue
Cavia porcellus [24] = species on record: Cavia porcellus; test: Antagonistic activity against EK in guinea pig ileal longitudinal muscle (GPI); type: functional, Muscle tissue; outline: as §2
Mus musculus [25] = species on record: Mus musculus; test: The compound was tested for antagonizing the antinociceptive potency of U-50,488H using abdominal assay in mice; type: functional, Abdomen; outline: as §5
Mus musculus [26] = species on record: Mus musculus; test: Effect of the opioid antagonist (beta-funaltrexamine, mu) on the antinociceptive potency using abdominal stretch assay in mice.; type: functional, Abdomen; outline: as §6
Mus musculus [27] = species on record: Mus musculus; test: The compound was tested for antagonizing the antinociceptive potency of DPDPE using abdominal assay in mice.; type: functional, Abdomen; outline: as §5
Mus musculus [28] = species on record: Mus musculus; test: Effect of the opioid antagonist (norbinaltorphimine, kappa) on the antinociceptive potency using tail flick assay in mice; type: functional; outline: as §7
Mu-type opioid receptor [29] = molecular target: T1, Mu-type opioid receptor; test: The compound was evaluated for binding affinity against Opioid receptor mu 1 in guinea pig brain membranes; type: cell membranes, Membrane; outline: as §4
Mus musculus [30] = species on record: Mus musculus; test: The compound was tested for antagonizing the antinociceptive potency of U-50,488H using abdominal assay in mice.(values in the parenthesis indicate 95% confidence limits); type: functional, Abdomen
Cavia porcellus [31] = species on record: Cavia porcellus; test: Opiod agonistic activity against delta enriched smooth muscle preparation; type: functional; settings: Muscle tissue
Mus musculus [32] = species on record: Mus musculus; test: The compound was tested for antagonizing the antinociceptive potency of DPDPE using abdominal assay in mice.(values in the parenthesis indicate 95% confidence limits); type: functional, Abdomen
Mus musculus [33] = species on record: Mus musculus; test: The compound was tested for antagonizing the antinociceptive potency of morphine using abdominal assay in mice.(values in the parenthesis indicate 95% confidence limits); type: functional, Abdomen
Mus musculus [34] = species on record: Mus musculus; test: The compound was tested for antagonizing the antinociceptive potency of DSLET using abdominal assay in mice.(values in the parenthesis indicate 95% confidence limits); type: functional, Abdomen

Row | Structure (SMILES) | Ratio [1] | Ratio [3] | ED50 (Mus musculus [4]) [nmol/mouse] | ED50 (Mus musculus [5]) | Max response (Mus musculus [7]) [%] | Max response (Cavia porcellus [8]) [%] | Ki (Mu-type opioid receptor [10]) [nM] | Ki [12] [nM] | ED50 ratio (Mus musculus [16]) | IC50 ratio (Mus musculus [17]) | IC50 (Opioid receptor) [nM] | ED50 ratio (Mus musculus [18]) | IC50 ratio (Cavia porcellus [20]) | IC50 ratio (Mus musculus [21]) | ED50 ratio (Mus musculus [22]) | IC50 ratio (Cavia porcellus [24]) | ED50 ratio (Mus musculus [26]) | further results
1 | C=CCN(CC=C)[C@@H](Cc1ccc(O)cc1)C(=O)NC(C)(C)C(=O)NC(C)(C)C(=O)N[C@@H](Cc1ccccc1)C(=O)N[C@@H](CC(C)C)C(=O)O ({Tyr(Nα,Nα-allyl2)}-[Aib][Aib]FL-OH) | > 29 | > 29 |  |  |  |  |  |  |  |  |  |  |  |  |  |  |  | Ki [2]: 35 nM
2 | CSCC[C@H](NC(=O)[C@H](Cc1ccc(O)cc1)NC(=O)CNC(=O)CNC(=O)[C@H](Cc1ccccc1)NC(=O)[C@H](CC(C)C)NC(=O)[C@H](N)CO)C(=O)N[C@H](C(=O)O)[C@@H](C)O |  |  | 0.45 | 0.0032 |  |  |  |  |  |  |  |  |  |  |  |  |  | 
3 | Oc1ccc2c3c1O[C@H]1c4[nH]c5ccccc5c4C[C@H]4[C@@H](C2)N(C/C=C/c2ccccc2)CC[C@]314 | > 9 | > 9 |  |  | 19 | 2 | > 1000 | > 1000 |  |  |  |  |  |  |  |  |  | IC50 ratio (Mus musculus [6]): 1.1; IC50 ratio (Cavia porcellus [9]): 0.9; IC50 ratio (Mus musculus [11]): 0.8; IC50 ratio (Cavia porcellus [13]): 0.8
4 | Oc1ccc2c3c1O[C@H]1c4[nH]c5ccccc5c4C[C@@]4(O)[C@@H](C2)N(CCc2ccccc2)CC[C@]314 |  |  | 2.2 | 0.4 |  | 15 | > 1000 | > 1000 | 3.2 | 0.9 | 171 | 5.5 | 0.8 | 0.6 | 4 | 0.8 | 1.3 | ED50 ratio (Mus musculus [14]): 0.4; ED50 ratio (Mus musculus [15]): 2.8; ED50 ratio (Mus musculus [19]): 5.8; IC50 (Cavia porcellus [23]): 76 nM; ED50 ratio (Mus musculus [25]): 0.6; ED50 ratio (Mus musculus [27]): 1.4; ED50 ratio (Mus musculus [28]): 21.6
5 | CN1CC[C@]23c4c5ccc(O)c4O[C@H]2c2c(c4ccccc4n2C)C[C@@]3(O)[C@H]1C5 |  |  |  | 0.01 | 23 | 9 |  |  |  | 1 |  |  | 0.7 | 1.2 |  | 0.5 |  | 
6 | Oc1ccc2c3c1O[C@H]1c4[nH]c5ccccc5c4C[C@@]4(O)C(C2)NCC[C@]314 | > 357 | 224 | 10.9 | 1.1 |  | 41 |  | > 1000 | 1.6 | 0.7 | 124 | 1.6 | 0.7 | 0.9 | 1.2 | 0.8 | 0.9 | Ki (Mu-type opioid receptor [29]): > 1000 nM; ED50 ratio (Mus musculus [30]): 0.7; IC50 (Cavia porcellus [31]): 121 nM; ED50 ratio (Mus musculus [32]): 2.5; ED50 ratio (Mus musculus [33]): 1.1; ED50 ratio (Mus musculus [34]): 5.4
